According to ChEMBL document CHEMBL4007401, “Lynamicin D an antimicrobial natural product affects splicing by inducing the expression of SR protein kinase 1” (2017):
Active and inactive are the calls of the source. The calls are words filed in the database; no cut-off is given here.

Columns and labels:
[1] = test system: HeLa; experiment: Modulation of constitutive splicing of rat insulin exons 1 to 3 pre-mRNA expressed in human HeLa cells assessed as retention of introns up to 20 uM after 24 hrs by ethidium bromide staining based agarose gel electrophoresis method
[2] = test system: A549; experiment: Modulation of constitutive splicing of rat insulin exons 1 to 3 pre-mRNA expressed in human A549 cells assessed as retention of introns up to 20 uM after 24 hrs by ethidium bromide staining based agarose gel electrophoresis method; format: cell-based
[3] = test system: T98G; experiment: Cytotoxicity against human T98G cells assessed as cell viability at 30 uM after 48 hrs by MTT assay relative to control; format: functional; conditions: read-out: Activity
In short: (§1)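 Cells seeded at 10^4 per well, exposed 24 h later to lynamicin D (0-20 µM in methods; 30 µM stated in results) for 48 h. Then 4 h with 0.5 mg/ml MTT, crystals dissolved in 10% SDS in 0.01 N HCl, A570 read. Blanked against DMSO; medium-only cells = 100% viability. Means ±SE, three independent experiments.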

[4] = test system: HeLa; experiment: Modulation of alternative splicing of SRp20 exons […] pre-mRNA (unknown origin) expressed in human HeLa cells assessed as inclusion of exon-4 up to 20 uM after 24 hrs by ethidium bromide staining based agarose gel electrophoresis method; format: cell-based
In short: (§2)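 HeLa (2 x 10exp4) transfected with 0.5 µg pSMN2 (exons 6-8) or pSRp20 (exons 3-5), or 1 µg pSVIRB (rat insulin exons 1-3). After 4 h, medium replaced with lynamicin D (0-20 µM; results cite 10, 20, 30 µM) or DMSO. RNA at 24 h, 1 µg RT, 30 PCR cycles, annealing 60 °C (SRp20 55 °C). Agarose gels; upper/lower band ratio. Means ±SE, n=3.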

[5] = test system: HeLa; experiment: Modulation of SRPK1 pre-mRNA splicing in human HeLa cells assessed as effect on intracellular localization of SRPK1 at 30 uM after 24 hrs by DAPI staining based immunofluorescence microscopic method; format: cell-based
[6] = biological target: SRSF protein kinase 1 (Homo sapiens) (UniProt Q96SB4); experiment: Inhibition of GST-tagged SRPK1 (unknown origin) at 5 to 30 uM using GST-LBRNt (62 to 92 residues) as substrate by SDS-PAGE based autoradiography
Chain of SRSF protein kinase 1 (Homo sapiens) (Q96SB4 whole entry, the tested form may be a part): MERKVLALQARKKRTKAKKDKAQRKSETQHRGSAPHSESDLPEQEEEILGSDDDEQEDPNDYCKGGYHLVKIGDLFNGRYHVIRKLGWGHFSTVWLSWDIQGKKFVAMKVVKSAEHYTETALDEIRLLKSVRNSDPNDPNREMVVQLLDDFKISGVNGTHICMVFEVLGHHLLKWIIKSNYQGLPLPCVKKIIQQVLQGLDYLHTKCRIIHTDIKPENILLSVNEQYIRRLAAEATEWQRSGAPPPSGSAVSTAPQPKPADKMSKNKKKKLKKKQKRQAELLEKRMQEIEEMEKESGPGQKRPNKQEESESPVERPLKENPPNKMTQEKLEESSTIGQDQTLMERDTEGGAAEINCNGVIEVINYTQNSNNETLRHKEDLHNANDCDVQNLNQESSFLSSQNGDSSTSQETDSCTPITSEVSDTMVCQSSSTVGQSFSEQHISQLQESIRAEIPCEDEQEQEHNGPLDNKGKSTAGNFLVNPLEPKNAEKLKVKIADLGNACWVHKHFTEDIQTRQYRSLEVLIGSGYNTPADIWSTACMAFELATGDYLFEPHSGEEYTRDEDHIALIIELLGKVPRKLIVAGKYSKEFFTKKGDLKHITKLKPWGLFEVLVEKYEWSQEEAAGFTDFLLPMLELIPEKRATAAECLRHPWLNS
In short: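 Radioactive kinase reaction, 25 µL: 12 mM Hepes pH 7.5, 10 mM MgCl2, 25 µM ATP, 0.5 µg recombinant GST-SRPK1, 1 µg GST-LBRNt(62-92) (LBR N-terminal RS-containing fragment) as substrate. Lynamicin D 0-30 µM or SRPIN340 5 µM. Products run on 12% SDS-PAGE, Coomassie-stained and autoradiographed; incorporation measured by excising bands and scintillation counting.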

[7] = test system: HeLa; experiment: Modulation of SRPK1 pre-mRNA splicing in human HeLa cells assessed as increase in SRPK1 protein level at 10 to 30 uM after 24 hrs by Western blot method relative to control; format: cell-based
In short: (§3)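 Lysis in 1% Triton X-100, 20 mM Hepes-KOH pH 7.5, 150 mM NaCl, 1 mM PMSF, 30 min on ice, needle-sheared, spun 13,000 g 15 min. Equal protein on 10% SDS-PAGE. Endogenous SRPK1 probed with mouse monoclonal anti-SRPK1, GAPDH as loading control, AP secondary with BCIP/NBT; SRPK1/GAPDH by densitometry.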

[8] = test system: HeLa (Homo sapiens); experiment: Modulation of alternative splicing of SRp20 exons […] pre-mRNA (unknown origin) expressed in human HeLa cells assessed as inclusion of exon-4 up to 20 uM after 24 hrs by ethidium bromide staining based agarose gel electrophoresis method
[9] = organism: Rattus norvegicus; experiment: Modulation of constitutive splicing of rat insulin exons 1 to 3 pre-mRNA expressed in human T98G cells assessed as retention of introns up to 20 uM after 24 hrs by ethidium bromide staining based agarose gel electrophoresis method; format: cell-based
[10] = test system: A549; experiment: Cytotoxicity against human A549 cells assessed as cell viability at 30 uM after 48 hrs by MTT assay relative to control; format: functional; conditions: A549, 48 h, read-out: Activity
In short: as §1

[11] = test system: HeLa; experiment: Modulation of alternative splicing of SMN2 exons 6 to 8 pre-mRNA (unknown origin) expressed in human HeLa cells assessed as inclusion of exon-7 up to 20 uM after 24 hrs by ethidium bromide staining based agarose gel electrophoresis method; format: cell-based
In short: as §2

[12] = test system: HeLa; experiment: Cytotoxicity against human HeLa cells assessed as cell viability at 30 uM after 48 hrs by MTT assay relative to control; format: functional; conditions: read-out: Activity
In short: as §1

[13] = test system: HeLa; experiment: Modulation of constitutive splicing of rat insulin exons 1 to 3 pre-mRNA expressed in human HeLa cells assessed as retention of introns up to 20 uM after 24 hrs by ethidium bromide staining based agarose gel electrophoresis method; format: cell-based
In short: as §2

[14] = organism: Homo sapiens; experiment: Modulation of SRPK1 pre-mRNA splicing in human T98G cells assessed as increase in SRPK1 protein level at 10 to 30 uM after 24 hrs by Western blot method relative to control; format: cell-based
In short: as §3

[15] = test system: A549; experiment: Modulation of SRPK1 pre-mRNA splicing in human A549 cells assessed as increase in SRPK1 pre-mRNA level at 10 to 30 uM after 24 hrs by RT-PCR method relative to control; format: cell-based
In short: (§4)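 Total RNA from cells treated 24 h or control taken with TRIZOL. 1 µg reverse transcribed with random hexamers. SRPK1 amplified 27 cycles (95 °C 40 s, 66 °C 40 s, 72 °C 60 s); actin reference annealed at 60 °C. Products on 1% agarose, ethidium bromide. SRPK1/actin ratio by densitometry.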

[16] = test system: HeLa; experiment: Modulation of SRPK1 pre-mRNA splicing in human HeLa cells assessed as increase in SRPK1 pre-mRNA level at 10 to 30 uM after 24 hrs by RT-PCR method relative to control; format: cell-based
In short: as §4

[17] = organism: Homo sapiens; experiment: Modulation of SRPK1 pre-mRNA splicing in human T98G cells assessed as increase in SRPK1 pre-mRNA level at 10 to 30 uM after 24 hrs by RT-PCR method relative to control; format: cell-based
In short: as §4

[18] = test system: A549; experiment: Modulation of SRPK1 pre-mRNA splicing in human A549 cells assessed as increase in SRPK1 protein level at 10 to 30 uM after 24 hrs by Western blot method relative to control; format: cell-based
In short: as §3

[19] = Modulation of alternative splicing of SRp20 exons […] pre-mRNA (unknown origin) expressed in human T98G cells assessed as inclusion of exon-4 up to 20 uM after 24 hrs by ethidium bromide staining based agarose gel electrophoresis method; format: cell-based

Q: For `COC(=O)c1[nH]c(C(=O)OC)c(-c2c[nH]c3ccc(Cl)cc23)c1-c1c[nH]c2ccc(Cl)cc12` [LYNAMICIN D], which Activity [1] is on record?
A: Its Activity is “Active”.

Q: What about the Activity [2] of the same compound?
A: The Activity was “Active”.

Q: What about the viability at 30 µM [3] of the same compound?
A: Its viability at 30 µM is 91%.

Q: And the Activity [4]?
A: The Activity was “Active”.

Q: What about the Activity [5] of the same compound?
A: Its Activity is “inactive”.

Q: And the inhibition [6]?
A: Its inhibition is “inactive”.

Q: What about the fold change (FC) [7] of the same compound?
A: Its fold change (FC) is 1.9.

Q: And the Activity [8]?
A: The Activity was “Active”.

Q: And the Activity [9]?
A: Its Activity is “Active”.

Q: And the viability at 30 µM [10]?
A: Its viability at 30 µM is 88%.

Q: What about the Activity [11] of the same compound?
A: Its Activity is “Active”.

Q: What about the viability at 30 µM [12] of the same compound?
A: Its viability at 30 µM is 82%.

Q: What about the Activity [13] of the same compound?
A: Its Activity is “Active”.

Q: What about the Activity [14] of the same compound?
A: The Activity was “Active”.

Q: And the Activity [15]?
A: The Activity was “Active”.

Q: What about the fold change (FC) [16] of the same compound?
A: The fold change (FC) was 3.

Q: What about the Activity [17] of the same compound?
A: Its Activity is “Active”.

Q: What about the Activity [18] of the same compound?
A: Its Activity is “Active”.

Q: What about the Activity [19] of the same compound?
A: Its Activity is “Active”.
